ChEMBL document CHEMBL4265911, “The synthesis and kinetic evaluation of aryl α-aminophosphonates as novel inhibitors of T. cruzi trans-sialidase” (Eur J Med Chem, 2018)

How the values were obtained:
Trans-sialidase [1] = molecular target: T1, Trans-sialidase (Trypanosoma cruzi, UniProt Q26964); test: Inhibition of Trypanosoma cruzi trans-sialidase using CF3MuSA as substrate by UV/visible spectrophotometric method
T1 sequence (Q26964 whole entry): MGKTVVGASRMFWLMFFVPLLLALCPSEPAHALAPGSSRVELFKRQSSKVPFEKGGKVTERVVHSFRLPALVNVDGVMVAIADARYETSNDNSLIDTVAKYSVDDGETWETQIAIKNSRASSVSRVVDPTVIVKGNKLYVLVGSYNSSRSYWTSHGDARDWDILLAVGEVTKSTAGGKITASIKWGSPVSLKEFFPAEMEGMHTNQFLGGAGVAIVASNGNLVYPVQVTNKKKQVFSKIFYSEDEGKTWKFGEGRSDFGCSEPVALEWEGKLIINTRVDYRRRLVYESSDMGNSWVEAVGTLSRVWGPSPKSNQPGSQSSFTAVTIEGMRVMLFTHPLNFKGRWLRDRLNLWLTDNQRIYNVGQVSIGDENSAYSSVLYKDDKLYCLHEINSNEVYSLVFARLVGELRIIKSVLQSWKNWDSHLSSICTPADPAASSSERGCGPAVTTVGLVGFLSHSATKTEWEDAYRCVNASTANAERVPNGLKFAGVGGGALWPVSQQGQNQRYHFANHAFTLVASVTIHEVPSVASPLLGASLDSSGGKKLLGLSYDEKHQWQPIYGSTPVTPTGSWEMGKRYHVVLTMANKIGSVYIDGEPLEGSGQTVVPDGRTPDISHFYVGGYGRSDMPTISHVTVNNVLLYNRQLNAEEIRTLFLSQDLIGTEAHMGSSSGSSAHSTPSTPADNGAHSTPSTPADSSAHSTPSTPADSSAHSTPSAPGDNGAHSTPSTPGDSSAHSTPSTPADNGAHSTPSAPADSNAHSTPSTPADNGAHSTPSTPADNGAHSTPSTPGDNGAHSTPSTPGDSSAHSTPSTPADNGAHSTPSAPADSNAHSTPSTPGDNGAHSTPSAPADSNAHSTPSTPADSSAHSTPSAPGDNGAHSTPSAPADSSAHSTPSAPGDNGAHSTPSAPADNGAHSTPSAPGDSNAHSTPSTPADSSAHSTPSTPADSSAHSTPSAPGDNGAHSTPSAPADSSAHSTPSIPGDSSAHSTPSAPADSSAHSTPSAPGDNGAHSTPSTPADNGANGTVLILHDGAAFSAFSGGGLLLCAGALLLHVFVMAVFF

Trans-sialidase [2] = molecular target: T1, Trans-sialidase; test: Inhibition of recombinant HisA-tagged Trypanosoma cruzi trans-sialidase expressed in Escherichia coli BL21 (DE3) using MuNANA as substrate pretreated for 10 mins followed by substrate addition by fluorescence assay
Summary of the method: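 Continuous fluorometric hydrolysis assay at 35°C in 20mM Tris-HCl, 50mM NaCl, pH 7.5, 0.01% Triton X100. TcTS (50 µg/mL) was preincubated 10 min with at least seven inhibitor levels (1 µM–15 mM), then MuNANA (200 µM) was added. 4-Methylumbelliferone was read at ex 360/em 460 nm, with rate taken as the linear-region slope. IC50 was set at 50% activity loss versus the no-inhibitor control; n=3 independent experiments.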

Trans-sialidase [3] = molecular target: T1, Trans-sialidase; test: Non-competitive inhibition of recombinant HisA-tagged Trypanosoma cruzi trans-sialidase expressed in Escherichia coli BL21 (DE3) using varying levels of MuNANA as substrate by Lineweaver-burk plot analysis
Summary of the method: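 TcTS residual hydrolytic activity was measured with MuNANA at 0–400 µM across several set inhibitor concentrations, using the fluorometric method at 35°C and pH 7.5. Km/Vmax came from nonlinear fitting. Ki was fitted with competitive, non-competitive, uncompetitive and mixed models, and the best-fitting model was assigned as the mode. Lineweaver-Burk double-reciprocal plots were made at each inhibitor level.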

[4] = Solubility of the compound in pH 7.5 Tris-HCl buffer at >7.5 mM; type: physicochemical
Sialidase A = Sialidase A (Streptococcus pneumoniae, UniProt P62575); test: Inhibition of Streptococcus pneumoniae neuraminidase A using MuNANA as substrate pretreated for 10 mins followed by substrate addition by fluorescence assay
Sialidase = molecular target: T2, Sialidase (Clostridium perfringens, UniProt P10481); test: Inhibition of Clostridium perfringens neuraminidase using MuNANA as substrate pretreated for 10 mins followed by substrate addition by fluorescence assay
T2 sequence (P10481 whole entry): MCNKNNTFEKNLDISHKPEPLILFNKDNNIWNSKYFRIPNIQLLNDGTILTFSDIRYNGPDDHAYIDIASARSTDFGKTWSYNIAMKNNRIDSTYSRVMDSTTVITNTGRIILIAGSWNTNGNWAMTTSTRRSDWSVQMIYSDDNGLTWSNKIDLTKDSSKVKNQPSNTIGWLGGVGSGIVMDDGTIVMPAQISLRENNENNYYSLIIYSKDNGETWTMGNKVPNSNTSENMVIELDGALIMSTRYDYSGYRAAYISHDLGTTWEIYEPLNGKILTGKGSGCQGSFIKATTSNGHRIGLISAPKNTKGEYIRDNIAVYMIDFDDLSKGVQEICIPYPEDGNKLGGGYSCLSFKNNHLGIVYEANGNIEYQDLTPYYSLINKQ

[5] = Selectivity ratio of IC50 for Clostridium perfringens neuraminidase to IC50 for recombinant HisA-tagged Trypanosoma cruzi trans-sialidase expressed in Escherichia coli BL21 (DE3)
[6] = Selectivity ratio of IC50 for Streptococcus pneumoniae neuraminidase A to IC50 for recombinant HisA-tagged Trypanosoma cruzi trans-sialidase expressed in Escherichia coli BL21 (DE3)
Trans-sialidase [7] = molecular target: T1, Trans-sialidase; test: Inhibition of recombinant Trypanosoma cruzi trans-sialidase expressed in Escherichia coli BL21 (DE3) using MuNANA as substrate after 10 mins in presence of [D-glucose-1-14C]lactose by liquid scintillation counting method
Trans-sialidase [8] = molecular target: T1, Trans-sialidase; test: Inhibition of Trypanosoma cruzi trans-sialidase
Summary of the method: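 TcTS, point-mutated to aid crystallisation and expressed in E. coli BL21(DE3), at 50 µg/mL; pre-incubated 10 min at 35°C with ≥7 inhibitor levels (1 µM–15 mM). MuNANA (200 µM) then added. Buffer: 20 mM Tris-HCl, 50 mM NaCl, pH 7.5, 0.01% Triton X100. Continuous fluorescence (ex 360/em 460 nm), slope RFU/min. IC50 versus no-inhibitor control; n=3 independent experiments.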

[9] = compound: OC[C@@H](O)[C@@H](O[C@@H]1O[C@H](CO)[C@H](O)[C@H](O)[C@H]1O)[C@H](O)[C@@H](O)CO; test: Inhibition of recombinant HisA-tagged Trypanosoma cruzi trans-sialidase expressed in Escherichia coli BL21 (DE3) using 3-sialyl-lactose as donor measured after 15 mins by HPAEC-PAD

Chain of Sialidase A (P62575 whole entry): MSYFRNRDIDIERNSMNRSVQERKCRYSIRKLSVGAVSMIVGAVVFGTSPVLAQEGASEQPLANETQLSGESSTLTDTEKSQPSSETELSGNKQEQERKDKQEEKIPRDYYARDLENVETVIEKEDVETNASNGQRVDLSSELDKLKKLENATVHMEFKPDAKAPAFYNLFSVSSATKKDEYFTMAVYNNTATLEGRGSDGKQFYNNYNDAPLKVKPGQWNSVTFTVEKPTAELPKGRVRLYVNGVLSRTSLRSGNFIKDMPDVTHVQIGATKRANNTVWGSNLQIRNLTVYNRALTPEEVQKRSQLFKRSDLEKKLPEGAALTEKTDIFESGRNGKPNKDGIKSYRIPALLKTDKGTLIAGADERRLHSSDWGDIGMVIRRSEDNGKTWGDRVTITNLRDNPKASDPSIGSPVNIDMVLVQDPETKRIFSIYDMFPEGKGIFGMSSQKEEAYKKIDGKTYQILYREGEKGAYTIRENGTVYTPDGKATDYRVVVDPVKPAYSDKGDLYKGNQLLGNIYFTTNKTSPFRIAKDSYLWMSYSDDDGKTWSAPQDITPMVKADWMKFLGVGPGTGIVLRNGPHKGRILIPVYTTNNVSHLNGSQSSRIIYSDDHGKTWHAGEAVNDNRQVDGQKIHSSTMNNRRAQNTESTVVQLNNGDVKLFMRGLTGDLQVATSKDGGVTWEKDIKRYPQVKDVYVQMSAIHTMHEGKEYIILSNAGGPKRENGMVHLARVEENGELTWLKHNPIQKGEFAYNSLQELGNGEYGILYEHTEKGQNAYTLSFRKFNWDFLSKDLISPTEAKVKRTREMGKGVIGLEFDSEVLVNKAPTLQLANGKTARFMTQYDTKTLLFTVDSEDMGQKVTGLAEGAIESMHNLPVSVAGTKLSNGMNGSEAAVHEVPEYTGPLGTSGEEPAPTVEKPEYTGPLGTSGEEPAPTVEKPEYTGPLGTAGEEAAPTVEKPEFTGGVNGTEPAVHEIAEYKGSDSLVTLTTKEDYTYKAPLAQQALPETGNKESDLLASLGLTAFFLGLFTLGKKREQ

Cc1ccc(S(=O)(=O)Nc2ccc(C(=O)/C=C/c3ccc(O)c(O)c3)cc2)cc1
IC50 (Trans-sialidase [1]): 0.9 µM

O=P(O)(O)C(Nc1cccc2ccccc12)c1ccccc1 (racemic)
IC50 (Trans-sialidase [2]): 470 µM | Ki (Trans-sialidase [3]): 430 µM

O=P(O)(O)C(Nc1cccc2ccccc12)c1ccc(C(F)(F)F)cc1 (racemic)
IC50 (Trans-sialidase [2]): 290 µM

COc1ccc(C(Nc2cccc3ccccc23)P(=O)(O)O)cc1 (racemic)
IC50 (Trans-sialidase [2]): 270 µM

CC(=O)Nc1ccc(C(Nc2cccc3ccccc23)P(=O)(O)O)cc1 (racemic)
IC50 (Trans-sialidase [2]): 230 µM | Ki (Trans-sialidase [3]): 190 µM

O=P(O)(O)C(Nc1ccccc1-c1ccccc1)c1ccccc1 (racemic)
IC50 (Trans-sialidase [2]): 630 µM

O=P(O)(O)C(Nc1cccc2ccccc12)c1ccc(Cl)cc1 (racemic)
IC50 (Trans-sialidase [2]): 710 µM

O=P(O)(O)C(Nc1cccc2ccccc12)c1cc(C(F)(F)F)cc(C(F)(F)F)c1 (racemic)
IC50 (Trans-sialidase [2]): 2350 µM

O=P(O)(O)C(Nc1ccccc1)c1ccccc1 (racemic)
solubility [4]: Soluble | IC50 (Trans-sialidase [2]): > 7500 µM

O=P(O)(O)C(Nc1cccc(-c2ccccc2)c1)c1ccccc1 (racemic)
IC50 (Trans-sialidase [2]): 5580 µM

O=P(O)(O)C(Nc1ccc2ccccc2c1)c1ccccc1 (racemic)
IC50 (Trans-sialidase [2]): 510 µM

O=[N+]([O-])c1ccc(C(Nc2cccc3ccccc23)P(=O)(O)O)cc1 (racemic)
IC50 (Sialidase A): 1410 µM | IC50 (Trans-sialidase [2]): 210 µM | IC50 (Sialidase): 2390 µM | Ki (Trans-sialidase [3]): 140 µM | Ratio IC50 [5]: 7 to 12 | Ratio IC50 [6]: 7 to 12

CC(=O)N[C@H]1[C@H]([C@H](O)[C@H](O)CO)OC(C(=O)O)=C[C@@H]1O [NEU5AC2EN]
Ki (Trans-sialidase [7]): 12300 µM

Cc1ncc(COP(=O)(O)O)c(C=O)c1O [PYRIDOXAL PHOSPHATE ANHYDROUS]
Ki (Trans-sialidase [8]): 7300 µM

B1: Trans-sialidase (Trypanosoma cruzi), Q26964 (protein)
chain: T1 sequence (Q26964 whole entry)
Km [9]: 260 µM
